Assay results from ChEMBL document CHEMBL1122130, “Nonsteroidal antiinflammatory agents. 1. 10,11-Dihydro-11-oxodibenz[b, f]oxepinacetic acids and related compounds” (J Med Chem, 1982).

Columns and labels:
Mus musculus = organism: Mus musculus; assay: Effective dose for analgesic activity in mice; assay type: functional
In short: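 Female ddN mice (18-22 g; 5-15 per dose) received compound in 0.5% aqueous tragacanth. Writhing was induced by intraperitoneal 0.03% phenylquinone, and writhes were counted over 15 min. ED50 was calculated by Litchfield–Wilcoxon.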

Rattus norvegicus [1] = assay: Effective dose for antiinflammatory activity in carrageenan paw edema assay in rats after oral administration; assay type: functional
In short: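 Male Wistar rats (120-150 g; 5-10 per dose) were dosed orally in 0.5% aqueous tragacanth. Edema was induced by subcutaneous injection of 1% aqueous carrageenan into the left hind paw.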

[2] = Lethal dose determined in rats when administered perorally; assay type: toxicity, organism-based; conditions: rat, in vivo, po
In short: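 Male Wistar rats (150-230 g), dosed orally with compound dissolved or suspended in 0.5% aqueous tragacanth. LD50 taken from mortality over 7 days and calculated by the Litchfield-Wilcoxon method.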

Rattus norvegicus [3] = assay: Compound was evaluated for the induction no of gastric ulcers in rats when administered perorally; assay type: functional, Stomach
In short: (§1)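 Male Wistar rats were fasted 24 h and given compound once orally in 0.5% aqueous tragacanth. Stomachs were removed 6 h later and examined macroscopically. UD50 (dose causing ulcers in 50% of rats) was taken from each compound's regression line.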

Rattus norvegicus [4] = assay: Compound was evaluated for the induction of gastric ulcers in rats after oral administration; assay type: functional; conditions: Stomach; in short: as §1
Rattus norvegicus [5] = organism: Rattus norvegicus; assay: Analgesic activity measured as silver nitrate induced arthritic pain in rats; assay type: functional
In short: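 Pain in the arthritic rat paw was provoked with silver nitrate. Compounds were given in 0.5% aqueous tragacanth, and ED50 was calculated by the Litchfield–Wilcoxon method.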

Rattus norvegicus [6] = assay: compound was evaluated for the induction no of gastric ulcers in rats when administered perorally; assay type: functional, Stomach; in short: as §1
Rattus norvegicus [7] = organism: Rattus norvegicus; assay: Antipyretic activity measured as yeast induced fever assay in rats; assay type: functional
In short: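 Male Wistar rats (350-500 g); hyperthermia induced by subcutaneous injection of 15% yeast suspension. Test compounds dissolved or suspended in 0.5% aqueous tragacanth and administered. ED50 calculated by the Litchfield–Wilcoxon method.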

Compound	ED50 (Mus musculus) [mg/kg]	ED50 (Rattus norvegicus [1]) [mg/kg]	other results
O=C(O)Cc1ccc2c(c1)C(O)Cc1cc(F)ccc1O2 (stereo not given)	> 100	> 80	
Cc1ccc2c(c1)CC(=O)c1cc(C(C)C(=O)O)ccc1S2 (stereo not given)	3.1		LD50 [2]: > 100 mg/kg; UD50 (Rattus norvegicus [3]): 11.3 mg/kg
Cc1ccc2c(c1)CC(O)c1cc(C(C)C(=O)O)ccc1S2 (stereo not given)	> 100	> 80	
Cc1ccc2c(c1)CC(=O)c1cc(C(C)C(=O)O)ccc1O2 (stereo not given) [BERMOPROFEN]	6.51		LD50 [2]: 147 mg/kg; ED50 (Rattus norvegicus [4]): 13.8 mg/kg
O=C(O)Cc1ccc2c(c1)C(O)Cc1ccc(Cl)cc1O2 (stereo not given)	> 100	> 80	
O=C(O)Cc1ccc2c(c1)C(=O)Cc1ccccc1O2	34.4	10.8	
Cc1ccc2c(c1)CC(O)c1cc(CC(=O)O)ccc1O2 (stereo not given)	> 100	> 80	
CC(C(=O)O)c1ccc2c(c1)C=Cc1ccccc1O2 (stereo not given)	> 100	≥ 80	
CC(C(=O)O)c1ccc2c(c1)C(=O)Nc1ccccc1O2 (stereo not given)	> 100	> 80	
O=C(O)Cc1ccc2c(c1)C=Cc1ccccc1O2	> 100	28.3	
Cc1ccc2c(c1)C=Cc1cc(C(C)C(=O)O)ccc1O2 (stereo not given)	> 100	> 80	
Cc1ccc2c(c1)CC(O)c1cc(C(C)C(=O)O)ccc1O2 (stereo not given)	> 100	> 80	
O=C(O)Cc1ccc2c(c1)C=Cc1cc(Cl)ccc1O2	> 100	> 80	
O=C(O)Cc1ccc2c(c1)C(=O)Cc1cc(F)ccc1O2	> 100	≥ 80	
O=C(O)Cc1ccc2c(c1)C(O)Cc1cc(Cl)ccc1O2 (stereo not given)	> 100	> 80	
O=C(O)Cc1ccc2c(c1)C(=O)Nc1ccccc1O2	> 100	> 80	

Compound	ED50 (Mus musculus) [mg/kg]	ED50 (Rattus norvegicus [1]) [mg/kg]	other results
O=C(O)Cc1ccc2c(c1)C(O)Cc1ccccc1O2 (stereo not given)	44.6	24.3	
O=C(O)Cc1ccc2c(c1)Oc1ccccc1NC2=O	> 100	> 80	
Cc1ccc2c(c1)CC(=O)c1cc(CC(=O)O)ccc1O2	13.8		
CC(C(=O)O)c1ccc2c(c1)C(=O)Cc1ccccc1O2 (stereo not given)	17.8		
O=C(O)Cc1ccc2c(c1)C=Cc1ccc(Cl)cc1O2	9.53	61.4	
CC(C(=O)O)c1ccc2c(c1)C(O)Cc1ccccc1O2 (stereo not given)	> 100	> 80	
O=C(O)Cc1ccc2c(c1)Oc1ccccc1C=C2	> 100	> 80	
O=C(O)Cc1ccc2c(c1)Oc1ccccc1CC2=O	≥ 100	56.9	
COc1ccc2c(c1)c(CC(=O)O)c(C)n2C(=O)c1ccc(Cl)cc1 [INDOMETHACIN]	0.62		ED50 (Rattus norvegicus [5]): 4.3 mg/kg; UD50 (Rattus norvegicus [6]): 8 mg/kg; ED50 (Rattus norvegicus [7]): 0.22 mg/kg; LD50 [2]: 18.5 mg/kg
O=C(O)Cc1ccc2c(c1)C(=O)Cc1cc(Cl)ccc1O2	≥ 100	≥ 80	
O=C(O)Cc1ccc2c(c1)C(=O)Cc1ccc(Cl)cc1O2	> 100	≥ 80	
Cc1ccc2c(c1)C=Cc1cc(CC(=O)O)ccc1O2	> 100	> 80	
Cc1ccc2c(c1)C=Cc1cc(C(C)C(=O)O)ccc1S2 (stereo not given)	> 100	> 80	
O=C(O)Cc1ccc2c(c1)Oc1ccccc1CC2O (stereo not given)	> 100	> 80	
O=C(O)Cc1ccc2c(c1)C=Cc1cc(F)ccc1O2	> 100	> 80	
